# Results as given in ChEMBL document CHEMBL5046217, “Discovery of New Imidazo[2,1-b]thiazole Derivatives as Potent Pan-RAF Inhibitors with Promising In Vitro and In Vivo Anti-melanoma Activity” (J Med Chem, 2021).
# Calls of active or inactive are those of the source. No cut-off for these calls is given here.
# Key:
# [1] = biological target: Serine/threonine-protein kinase B-raf (Homo sapiens, UniProt P15056); assay: Inhibition of human wild type BRAF using myelin basic protein as substrate in presence of [gamma-33P]ATP incubated for 40 mins by scintillation counting method
# Sequence of Serine/threonine-protein kinase B-raf (Homo sapiens, UniProt P15056) (P15056 whole entry): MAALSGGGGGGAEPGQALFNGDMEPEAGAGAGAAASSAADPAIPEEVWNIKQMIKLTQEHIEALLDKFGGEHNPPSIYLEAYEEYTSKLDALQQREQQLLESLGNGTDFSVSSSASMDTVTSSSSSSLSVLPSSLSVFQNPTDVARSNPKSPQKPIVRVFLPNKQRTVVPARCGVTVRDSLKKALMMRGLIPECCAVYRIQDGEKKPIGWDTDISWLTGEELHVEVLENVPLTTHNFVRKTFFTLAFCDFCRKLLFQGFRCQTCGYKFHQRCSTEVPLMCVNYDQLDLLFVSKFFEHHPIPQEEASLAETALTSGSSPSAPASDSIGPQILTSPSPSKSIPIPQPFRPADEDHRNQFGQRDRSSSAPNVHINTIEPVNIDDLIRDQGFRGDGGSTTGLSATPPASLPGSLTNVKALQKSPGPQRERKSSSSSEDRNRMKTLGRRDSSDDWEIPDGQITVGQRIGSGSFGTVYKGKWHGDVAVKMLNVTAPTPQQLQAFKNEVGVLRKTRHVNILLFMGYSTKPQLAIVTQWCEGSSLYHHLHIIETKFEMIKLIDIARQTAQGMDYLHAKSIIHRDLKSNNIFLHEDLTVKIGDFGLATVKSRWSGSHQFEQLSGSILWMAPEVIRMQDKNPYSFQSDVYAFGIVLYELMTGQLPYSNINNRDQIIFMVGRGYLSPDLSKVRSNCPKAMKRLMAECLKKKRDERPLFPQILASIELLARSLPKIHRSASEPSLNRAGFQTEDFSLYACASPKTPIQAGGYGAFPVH
# Method in brief: (§1)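 Radiometric kinase assay run at Reaction Biology. Kinase (5−10 mU) in 25 mM Tris pH 7.5, 0.02 mM EGTA, 10 mM magnesium acetate with 0.66 mg/mL myelin basic protein and [γ-33P]ATP at 1 μM ATP. Reaction started with Mg-ATP and run 40 min at room temperature, then stopped with 3% phosphoric acid. Spotted on P30 filtermat, washed, scintillation counted.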
# [2] = biological target: Serine/threonine-protein kinase B-raf (Homo sapiens, UniProt P15056, V600E); assay: Inhibition of human BRAF V600E mutant using myelin basic protein as substrate in presence of [gamma-33P]ATP incubated for 40 mins by scintillation counting method; method in brief: as §1
# [3] = biological target: RAF proto-oncogene serine/threonine-protein kinase (Homo sapiens, UniProt P04049); assay: Inhibition of human wild type CRAF using myelin basic protein as substrate in presence of [gamma-33P]ATP incubated for 40 mins by scintillation counting method
# Sequence of RAF proto-oncogene serine/threonine-protein kinase (P04049 whole entry): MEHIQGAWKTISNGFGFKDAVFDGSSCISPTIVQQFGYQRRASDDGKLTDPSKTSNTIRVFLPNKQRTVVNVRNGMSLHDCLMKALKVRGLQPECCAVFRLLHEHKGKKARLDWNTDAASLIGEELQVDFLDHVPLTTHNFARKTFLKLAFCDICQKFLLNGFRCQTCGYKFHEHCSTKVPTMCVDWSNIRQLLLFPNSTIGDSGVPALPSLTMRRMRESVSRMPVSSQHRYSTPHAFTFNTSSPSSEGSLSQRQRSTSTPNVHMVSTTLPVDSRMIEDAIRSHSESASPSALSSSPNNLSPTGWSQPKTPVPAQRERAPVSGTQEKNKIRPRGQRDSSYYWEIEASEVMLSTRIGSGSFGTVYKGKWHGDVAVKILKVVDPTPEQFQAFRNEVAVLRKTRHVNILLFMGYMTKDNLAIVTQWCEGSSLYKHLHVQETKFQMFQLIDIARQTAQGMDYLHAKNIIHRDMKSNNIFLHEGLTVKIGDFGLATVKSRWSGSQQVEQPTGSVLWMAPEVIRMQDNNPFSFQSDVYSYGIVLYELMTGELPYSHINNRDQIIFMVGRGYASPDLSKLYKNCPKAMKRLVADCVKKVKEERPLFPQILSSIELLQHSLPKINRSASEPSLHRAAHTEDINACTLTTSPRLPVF
# [4] = Cytotoxicity against human L132 cells assessed as cell growth inhibition incubated for 48 hrs by MTT assay; format: toxicity, cell-based
# [5] = Cytotoxicity against human BJ cells assessed as cell growth inhibition incubated for 48 hrs by MTT assay; format: toxicity, cell-based
# Method in brief: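 BJ1 normal skin fibroblasts were seeded at 10 × 10³ cells/well with compound in triplicate wells and grown in DMEM-F12 at 37 °C, 5% CO₂, across an eight-point dilution series. Growth inhibition was calculated as (1 − T/C) × 100, and IC50 was taken from the dose–response curve.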
# A-375 [6] = assay: Inhibition of Pan-Raf in human A-375 cells assessed as reduction in MEK phosphorylation at 5 uM measured after 24 hrs by immunoblot assay; format: cell-based
# Method in brief: (§2)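 A375 cells were treated for 24 h, including at 5 μM alongside vemurafenib. Cells were lysed in RIPA buffer with phosphatase and protease inhibitors, separated by SDS-PAGE and blotted to PVDF. Blots were probed for phospho-MEK1/2, phospho-ERK1/2, total MEK and total ERK, with chemiluminescent detection.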
# A-375 [7] = assay: Inhibition of Pan-Raf in human A-375 cells assessed as reduction in ERK phosphorylation at 5 uM measured after 24 hrs by immunoblot assay; format: cell-based; method in brief: as §2
# [8] = biological target: Tyrosine-protein kinase ABL1 (Homo sapiens, UniProt P00519); assay: Inhibition of ABL1 (unknown origin) incubated for 1 hr by qPCR analysis
# Sequence of Tyrosine-protein kinase ABL1 (P00519 whole entry): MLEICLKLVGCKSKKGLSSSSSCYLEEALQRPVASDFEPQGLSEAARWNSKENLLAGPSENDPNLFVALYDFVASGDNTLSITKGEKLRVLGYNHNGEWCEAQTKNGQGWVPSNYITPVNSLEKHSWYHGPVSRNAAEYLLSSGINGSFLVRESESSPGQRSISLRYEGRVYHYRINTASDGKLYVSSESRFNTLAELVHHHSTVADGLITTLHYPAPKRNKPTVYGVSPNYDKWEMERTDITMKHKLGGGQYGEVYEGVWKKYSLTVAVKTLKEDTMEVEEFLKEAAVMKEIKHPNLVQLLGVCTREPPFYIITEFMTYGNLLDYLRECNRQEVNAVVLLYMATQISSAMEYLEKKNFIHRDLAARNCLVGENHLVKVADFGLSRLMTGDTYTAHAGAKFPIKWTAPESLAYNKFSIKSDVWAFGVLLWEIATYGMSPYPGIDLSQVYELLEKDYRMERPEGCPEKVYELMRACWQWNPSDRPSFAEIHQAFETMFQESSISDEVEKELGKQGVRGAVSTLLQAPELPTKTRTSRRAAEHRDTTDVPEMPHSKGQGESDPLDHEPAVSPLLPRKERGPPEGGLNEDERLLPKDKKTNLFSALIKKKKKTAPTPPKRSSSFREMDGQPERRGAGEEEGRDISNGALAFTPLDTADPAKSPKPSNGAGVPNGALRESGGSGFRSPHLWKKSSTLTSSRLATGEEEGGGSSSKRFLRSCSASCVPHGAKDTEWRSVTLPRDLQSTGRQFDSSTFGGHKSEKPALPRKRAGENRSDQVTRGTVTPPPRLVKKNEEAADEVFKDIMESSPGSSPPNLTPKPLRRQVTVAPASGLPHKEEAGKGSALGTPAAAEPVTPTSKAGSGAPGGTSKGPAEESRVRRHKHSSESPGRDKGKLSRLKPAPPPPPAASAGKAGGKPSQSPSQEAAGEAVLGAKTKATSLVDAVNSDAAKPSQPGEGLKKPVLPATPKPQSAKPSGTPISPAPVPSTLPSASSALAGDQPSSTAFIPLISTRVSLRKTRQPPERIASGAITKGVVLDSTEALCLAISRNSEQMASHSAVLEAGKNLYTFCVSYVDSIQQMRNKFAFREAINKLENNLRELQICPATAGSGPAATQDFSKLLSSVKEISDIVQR
# [9] = biological target: Serine/threonine-protein kinase/endoribonuclease IRE1 (Homo sapiens, UniProt O75460); assay: Inhibition of ERN1 (unknown origin) incubated for 1 hr by qPCR analysis
# Method in brief: (§3)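 Competition binding assay. Kinases were either T7-phage-tagged (grown in an E. coli BL21-derived host) or expressed in HEK-293 cells and DNA-tagged. […] Bound kinase was eluted with non-biotinylated ligand and quantified by qPCR.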
# [10] = biological target: T1, Receptor-type tyrosine-protein kinase FLT3 (Homo sapiens, UniProt P36888); assay: Inhibition of FLT3 (unknown origin) incubated for 1 hr by qPCR analysis; method in brief: as §3
# T1 sequence (P36888 whole entry): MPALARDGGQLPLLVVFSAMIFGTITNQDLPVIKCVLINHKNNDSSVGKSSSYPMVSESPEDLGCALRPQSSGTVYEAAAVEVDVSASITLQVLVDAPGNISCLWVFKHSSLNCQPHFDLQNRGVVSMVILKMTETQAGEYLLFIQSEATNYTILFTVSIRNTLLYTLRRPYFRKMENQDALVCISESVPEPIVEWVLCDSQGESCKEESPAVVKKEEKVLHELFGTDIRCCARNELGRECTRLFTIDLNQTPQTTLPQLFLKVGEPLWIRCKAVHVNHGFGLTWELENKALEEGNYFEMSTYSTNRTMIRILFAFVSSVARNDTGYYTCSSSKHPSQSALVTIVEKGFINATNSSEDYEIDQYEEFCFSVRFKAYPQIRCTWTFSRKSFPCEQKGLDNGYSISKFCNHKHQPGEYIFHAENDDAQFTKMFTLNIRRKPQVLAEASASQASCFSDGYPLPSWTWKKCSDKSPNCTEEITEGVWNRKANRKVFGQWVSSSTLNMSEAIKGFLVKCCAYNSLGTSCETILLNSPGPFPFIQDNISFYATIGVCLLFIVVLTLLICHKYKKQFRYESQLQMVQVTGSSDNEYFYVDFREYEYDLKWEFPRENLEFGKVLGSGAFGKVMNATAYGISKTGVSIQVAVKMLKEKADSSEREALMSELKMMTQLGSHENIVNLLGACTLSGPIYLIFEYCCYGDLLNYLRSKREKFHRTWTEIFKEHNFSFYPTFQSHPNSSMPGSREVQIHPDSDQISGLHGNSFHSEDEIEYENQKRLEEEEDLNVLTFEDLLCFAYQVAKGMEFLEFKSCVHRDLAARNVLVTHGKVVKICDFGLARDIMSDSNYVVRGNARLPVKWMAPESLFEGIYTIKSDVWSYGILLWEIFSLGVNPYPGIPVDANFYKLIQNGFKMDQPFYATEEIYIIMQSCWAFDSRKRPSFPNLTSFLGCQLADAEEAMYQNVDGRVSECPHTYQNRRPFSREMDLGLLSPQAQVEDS
# [11] = biological target: Homeodomain-interacting protein kinase 1 (Homo sapiens, UniProt Q86Z02); assay: Inhibition of HIPK1 (unknown origin) incubated for 1 hr by qPCR analysis; method in brief: as §3
# Sequence of Homeodomain-interacting protein kinase 1 (Q86Z02 whole entry): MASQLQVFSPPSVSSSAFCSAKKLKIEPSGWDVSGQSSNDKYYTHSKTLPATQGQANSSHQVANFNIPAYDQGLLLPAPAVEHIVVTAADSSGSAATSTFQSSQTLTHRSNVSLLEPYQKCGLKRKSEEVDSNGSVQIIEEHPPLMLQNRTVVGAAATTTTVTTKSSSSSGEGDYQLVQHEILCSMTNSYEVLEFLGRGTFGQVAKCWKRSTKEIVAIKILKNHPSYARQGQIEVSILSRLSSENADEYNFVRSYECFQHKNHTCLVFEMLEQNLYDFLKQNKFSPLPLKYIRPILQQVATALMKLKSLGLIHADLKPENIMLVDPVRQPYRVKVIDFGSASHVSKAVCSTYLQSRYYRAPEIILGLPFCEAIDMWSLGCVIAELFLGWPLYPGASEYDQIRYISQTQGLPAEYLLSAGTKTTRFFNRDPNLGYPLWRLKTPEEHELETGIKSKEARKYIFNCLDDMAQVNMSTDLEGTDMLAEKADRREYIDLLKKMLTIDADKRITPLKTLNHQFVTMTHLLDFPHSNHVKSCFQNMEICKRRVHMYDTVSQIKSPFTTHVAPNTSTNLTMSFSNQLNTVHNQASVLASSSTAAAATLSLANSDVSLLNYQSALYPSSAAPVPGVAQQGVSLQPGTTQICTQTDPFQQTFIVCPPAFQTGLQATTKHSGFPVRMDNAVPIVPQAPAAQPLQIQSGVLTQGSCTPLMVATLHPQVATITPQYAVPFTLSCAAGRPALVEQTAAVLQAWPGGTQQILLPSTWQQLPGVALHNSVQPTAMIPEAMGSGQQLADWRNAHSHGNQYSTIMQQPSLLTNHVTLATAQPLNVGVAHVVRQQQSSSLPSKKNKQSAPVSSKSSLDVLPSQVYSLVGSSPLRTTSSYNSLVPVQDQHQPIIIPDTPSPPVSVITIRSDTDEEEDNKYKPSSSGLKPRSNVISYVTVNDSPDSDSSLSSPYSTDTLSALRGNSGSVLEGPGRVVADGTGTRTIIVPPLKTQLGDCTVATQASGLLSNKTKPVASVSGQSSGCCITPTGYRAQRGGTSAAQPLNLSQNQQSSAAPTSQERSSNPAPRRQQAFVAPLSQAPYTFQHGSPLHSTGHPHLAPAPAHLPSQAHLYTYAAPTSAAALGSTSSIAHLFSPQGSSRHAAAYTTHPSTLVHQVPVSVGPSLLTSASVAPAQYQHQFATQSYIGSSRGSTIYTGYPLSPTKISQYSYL
# [12] = biological target: Mitogen-activated protein kinase 8 (Homo sapiens, UniProt P45983); assay: Inhibition of MAPK8 (unknown origin) incubated for 1 hr by qPCR analysis; method in brief: as §3
# Sequence of Mitogen-activated protein kinase 8 (P45983 whole entry): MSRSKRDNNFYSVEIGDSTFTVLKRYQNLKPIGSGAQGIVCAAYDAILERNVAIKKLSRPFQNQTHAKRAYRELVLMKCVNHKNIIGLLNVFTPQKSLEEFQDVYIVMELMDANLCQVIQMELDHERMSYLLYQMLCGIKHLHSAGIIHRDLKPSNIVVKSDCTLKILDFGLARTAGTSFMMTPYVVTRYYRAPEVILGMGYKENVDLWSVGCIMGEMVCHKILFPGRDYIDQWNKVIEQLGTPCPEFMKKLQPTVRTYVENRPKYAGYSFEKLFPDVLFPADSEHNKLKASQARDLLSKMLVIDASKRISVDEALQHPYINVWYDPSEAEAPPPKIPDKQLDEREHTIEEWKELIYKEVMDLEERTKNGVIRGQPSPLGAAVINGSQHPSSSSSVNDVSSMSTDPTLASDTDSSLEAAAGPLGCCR
# [13] = biological target: Mitogen-activated protein kinase 11 (Homo sapiens, UniProt Q15759); assay: Inhibition of MAPK11 (unknown origin) incubated for 1 hr by qPCR analysis; method in brief: as §3
# [14] = biological target: Mitogen-activated protein kinase 14 (Homo sapiens, UniProt Q16539); assay: Inhibition of MAPK14 (unknown origin) incubated for 1 hr by qPCR analysis; method in brief: as §3
# [15] = biological target: Mitogen-activated protein kinase kinase kinase 20 (Homo sapiens, UniProt Q9NYL2); assay: Inhibition of ZAK (unknown origin) incubated for 1 hr by qPCR analysis; method in brief: as §3
# Sequence of Mitogen-activated protein kinase kinase kinase 20 (Q9NYL2 whole entry): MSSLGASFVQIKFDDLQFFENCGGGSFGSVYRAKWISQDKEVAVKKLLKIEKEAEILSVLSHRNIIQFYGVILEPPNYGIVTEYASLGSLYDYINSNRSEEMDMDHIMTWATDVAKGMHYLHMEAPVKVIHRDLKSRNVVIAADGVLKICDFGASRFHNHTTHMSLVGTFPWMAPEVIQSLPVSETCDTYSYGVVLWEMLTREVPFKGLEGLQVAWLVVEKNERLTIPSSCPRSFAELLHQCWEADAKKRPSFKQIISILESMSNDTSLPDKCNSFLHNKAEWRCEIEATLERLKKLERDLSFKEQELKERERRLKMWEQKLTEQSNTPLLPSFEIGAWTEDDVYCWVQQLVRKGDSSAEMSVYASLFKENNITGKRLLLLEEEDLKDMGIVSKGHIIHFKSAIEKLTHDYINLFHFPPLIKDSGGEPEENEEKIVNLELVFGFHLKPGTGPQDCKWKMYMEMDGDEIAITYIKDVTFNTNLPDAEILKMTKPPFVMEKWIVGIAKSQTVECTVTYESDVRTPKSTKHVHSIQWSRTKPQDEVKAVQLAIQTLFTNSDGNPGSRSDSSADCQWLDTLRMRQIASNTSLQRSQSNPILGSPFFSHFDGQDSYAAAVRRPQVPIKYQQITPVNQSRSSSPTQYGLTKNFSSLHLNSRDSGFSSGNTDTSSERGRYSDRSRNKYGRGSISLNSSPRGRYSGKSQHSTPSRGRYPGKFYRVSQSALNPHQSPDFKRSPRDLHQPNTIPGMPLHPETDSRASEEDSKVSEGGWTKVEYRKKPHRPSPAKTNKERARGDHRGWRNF
# [16] = tested on: Panel leukemia (Carcinoma cell lines); assay: Antiproliferative activity against human Panel leukemia (Carcinoma cell lines) assessed as cell growth inhibition measured after 48 hrs by SRB assay
# NSCLC = assay: Antiproliferative activity against human NSCLC cell line assessed as cell growth inhibition measured after 48 hrs by SRB assay
# [17] = tested on: Panel colon (Carcinoma cell lines); assay: Antiproliferative activity against human Panel colon (Carcinoma cell lines) assessed as cell growth inhibition measured after 48 hrs by SRB assay
# [18] = tested on: Panel CNS (Carcinoma cell lines); assay: Antiproliferative activity against human Panel CNS (Carcinoma cell lines) assessed as cell growth inhibition measured after 48 hrs by SRB assay
# [19] = tested on: Panel melanoma (Carcinoma cell lines); assay: Antiproliferative activity against human Panel melanoma (Carcinoma cell lines) assessed as cell growth inhibition measured after 48 hrs by SRB assay
# [20] = tested on: Panel ovarian (Carcinoma cell lines); assay: Antiproliferative activity against human Panel ovarian (Carcinoma cell lines) assessed as cell growth inhibition measured after 48 hrs by SRB assay
# [21] = tested on: Panel renal (Carcinoma cell lines); assay: Antiproliferative activity against human Panel renal (Carcinoma cell lines) assessed as cell growth inhibition measured after 48 hrs by SRB assay
# [22] = tested on: Panel prostate (Carcinoma cell lines); assay: Antiproliferative activity against human Panel prostate (Carcinoma cell lines) assessed as cell growth inhibition measured after 48 hrs by SRB assay
# [23] = tested on: Panel breast (Carcinoma cell lines); assay: Antiproliferative activity against human Panel breast (Carcinoma cell lines) assessed as cell growth inhibition measured after 48 hrs by SRB assay
# LOX IMVI [24] = assay: Antiproliferative activity against human LOX IMVI cells assessed as cell growth inhibition measured after 48 hrs by SRB assay
# Malme-3M [25] = assay: Antiproliferative activity against human Malme-3M cells assessed as cell growth inhibition measured after 48 hrs by SRB assay
# M14 [26] = assay: Antiproliferative activity against human M14 cells assessed as cell growth inhibition measured after 48 hrs by SRB assay; conditions: M14, 48 h
# MDA-MB-435 [27] = assay: Antiproliferative activity against human MDA-MB-435 cells assessed as cell growth inhibition measured after 48 hrs by SRB assay; conditions: MDA-MB-435, 48 h
# SK-MEL-2 [28] = assay: Antiproliferative activity against human SK-MEL-2 cells assessed as cell growth inhibition measured after 48 hrs by SRB assay; conditions: SK-MEL-2, 48 h
# SK-MEL-28 [29] = assay: Antiproliferative activity against human SK-MEL-28 cells assessed as cell growth inhibition measured after 48 hrs by SRB assay; conditions: SK-MEL-28, 48 h
# SK-MEL-5 [30] = assay: Antiproliferative activity against human SK-MEL-5 cells assessed as cell growth inhibition measured after 48 hrs by SRB assay; conditions: SK-MEL-5, 48 h
# UACC-257 [31] = assay: Antiproliferative activity against human UACC-257 cells assessed as cell growth inhibition measured after 48 hrs by SRB assay; conditions: UACC-257, 48 h
# UACC-62 [32] = assay: Antiproliferative activity against human UACC-62 cells assessed as cell growth inhibition measured after 48 hrs by SRB assay; conditions: UACC-62, 48 h
# LOX IMVI [33] = assay: Antiproliferative activity against human LOX IMVI cells assessed as total growth inhibition measured after 48 hrs by SRB assay
# Malme-3M [34] = assay: Antiproliferative activity against human Malme-3M cells assessed as total growth inhibition measured after 48 hrs by SRB assay
# M14 [35] = assay: Antiproliferative activity against human M14 cells assessed as total growth inhibition measured after 48 hrs by SRB assay; conditions: M14, 48 h
# MDA-MB-435 [36] = assay: Antiproliferative activity against human MDA-MB-435 cells assessed as total growth inhibition measured after 48 hrs by SRB assay; conditions: MDA-MB-435, 48 h
# SK-MEL-2 [37] = assay: Antiproliferative activity against human SK-MEL-2 cells assessed as total growth inhibition measured after 48 hrs by SRB assay; conditions: SK-MEL-2, 48 h
# SK-MEL-28 [38] = assay: Antiproliferative activity against human SK-MEL-28 cells assessed as total growth inhibition measured after 48 hrs by SRB assay; conditions: SK-MEL-28, 48 h
# SK-MEL-5 [39] = assay: Antiproliferative activity against human SK-MEL-5 cells assessed as total growth inhibition measured after 48 hrs by SRB assay; conditions: SK-MEL-5, 48 h
# UACC-257 [40] = assay: Antiproliferative activity against human UACC-257 cells assessed as total growth inhibition measured after 48 hrs by SRB assay; conditions: UACC-257, 48 h
# UACC-62 [41] = assay: Antiproliferative activity against human UACC-62 cells assessed as total growth inhibition measured after 48 hrs by SRB assay; conditions: UACC-62, 48 h
# [42] = tested on: Panel leukemia (Carcinoma cell lines); assay: cells; conditions: Homo sapiens, 48 h, read-out: INH
# [43] = tested on: Panel colon (Carcinoma cell lines); assay: cells; conditions: Homo sapiens, 48 h, read-out: INH
# [44] = tested on: Panel melanoma (Carcinoma cell lines); assay: cells; conditions: Homo sapiens, 48 h, read-out: INH
# [45] = tested on: Panel ovarian (Carcinoma cell lines); assay: cells; conditions: Homo sapiens, 48 h, read-out: INH
# in vitro = conditions: human, BJ cells and Malme-3M cells
compound,measurement,setting,value
COc1ccc(-c2nc3sccn3c2-c2ccnc(NCCNS(=O)(=O)c3ccc(C)cc3)n2)cc1,IC50,[1],19.3 µM
same,IC50,[2],26.6 µM
same,IC50,[3],21.3 µM
same,IC50 at 48 h,[4],466 µM
same,IC50 at 48 h,[5],126 µM
CCCS(=O)(=O)Nc1ccc(F)c(C(=O)c2c[nH]c3ncc(-c4ccc(Cl)cc4)cc23)c1F,inhibition,A-375 [6],Active
same,inhibition,A-375 [7],Active
O=S(=O)(NCCNc1nccc(-c2c(-c3cccc(O)c3)nc3sccn23)n1)c1ccc(F)cc1,IC50,[1],0.0027 µM
same,IC50,[3],0.006 µM
same,IC50,[8],10.4 µM
same,IC50,[9],9.54 µM
same,IC50,[10],1.99 µM
same,IC50,[11],5.13 µM
same,IC50,[12],1.35 µM
same,IC50,[13],1.21 µM
same,IC50,[14],2.01 µM
same,IC50,[15],7.58 µM
COc1ccc(S(=O)(=O)NCCNc2nccc(-c3c(-c4ccccc4)nc4sccn34)n2)cc1,IC50,[3],0.172 µM
same,IC50,[16],2.99 µM
same,IC50,NSCLC,5.42 µM
same,IC50,[17],2.19 µM
same,IC50,[18],6.46 µM
same,IC50,[19],4.03 µM
same,IC50,[20],3.57 µM
same,IC50,[21],3.7 µM
same,IC50,[22],2.45 µM
same,IC50,[23],13.3 µM
same,IC50,LOX IMVI [24],3.9 µM
same,IC50,Malme-3M [25],8.7 µM
same,IC50,M14 [26],2.7 µM
same,IC50,MDA-MB-435 [27],1.2 µM
same,IC50,SK-MEL-2 [28],4.9 µM
same,IC50,SK-MEL-28 [29],5.7 µM
same,IC50,SK-MEL-5 [30],1.7 µM
same,IC50,UACC-257 [31],6.4 µM
same,IC50,UACC-62 [32],1.1 µM
same,TGI,LOX IMVI [33],> 100 µM
same,TGI,Malme-3M [34],> 100 µM
same,TGI,M14 [35],> 100 µM
same,TGI,MDA-MB-435 [36],> 100 µM
same,TGI,SK-MEL-2 [37],> 100 µM
same,TGI,SK-MEL-28 [38],> 100 µM
same,TGI,SK-MEL-5 [39],> 100 µM
same,TGI,UACC-257 [40],> 100 µM
same,TGI,UACC-62 [41],> 100 µM
same,IC50 at 48 h,[4],60.2 µM
same,IC50 at 48 h,[5],55.6 µM
same,inhibition at 10 µM,[42],81.3%
same,inhibition at 10 µM,[43],76.7%
same,inhibition at 10 µM,[44],83.8%
same,inhibition at 10 µM,[45],73.2%
same,selectivity ratio,in vitro,6.4
